Measurements from ChEMBL document CHEMBL4689842, “EUbOPEN Chemogenomics Library wave 1” (2021).

Tested on: Fibroblast
Assay: Multiplex assay against human fibroblast
Format: toxicity, cell-based
Outline: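 Compound was added to live cells that had been stained at seeding with Hoechst33342, BioTracker Green Microtubule Cytoskeleton Dye, MitoTracker Red and Annexin V Alexa Fluor 680, and imaging followed on a CQ1 microscope at 37°C and 5% CO2. CellPathfinder machine-learning gating divided cells into Hoechst high-intensity objects or normal cells, normal cells into healthy, pyknosed or fragmented nuclei, and pyknosed cells into mitotic or apoptotic. Tubulin, mitochondrial-mass and membrane-permeability phenotypes are per cents of healthy-nucleus cells.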

[1] = 12 h, 1 µM, compound concentration 1 uM, replicate 1
[2] = 12 h, 1 µM, compound concentration 1 uM, replicate 2
[3] = 12 h, 10 µM, compound concentration 10 uM, replicate 1
[4] = 12 h, 10 µM, compound concentration 10 uM, replicate 2
[5] = 24 h, 1 µM, compound concentration 1 uM, replicate 1
[6] = 24 h, 1 µM, compound concentration 1 uM, replicate 2
[7] = 24 h, 10 µM, compound concentration 10 uM, replicate 1
[8] = 24 h, 10 µM, compound concentration 10 uM, replicate 2
[9] = 48 h, 1 µM, compound concentration 1 uM, replicate 1
[10] = 48 h, 1 µM, compound concentration 1 uM, replicate 2
[11] = 48 h, 10 µM, compound concentration 10 uM, replicate 1
[12] = 48 h, 10 µM, compound concentration 10 uM, replicate 2

For `Cc1c[nH]c2nccc(Oc3c(F)cc(Nc4cc(Cl)nc(N)n4)cc3F)c12` [BAY-549], the “Population Apoptotic (%)” value [1] was 54%, the “Population Fragmented Nuclei (%)” value [1] was 25% and the “Population Healthy Nuclei (%)” value [1] was 41%. The “Population Hoechst High Intensity Objects (%)” value [1] was 12%, the “Population Membrane Permeable-Phenotype (%)” value [1] was 32% and the “Population Mitochondria Different-Phenotype (%)” value [1] was 3%. The “Population Mitotic Cells (%)” value [1] was 46%, the “Population Normal (%)” value [1] was 87% and the “Population Pyknosed Nuclei (%)” value [1] was 33%. The “Population Tubulin-Different-Phenotype (%)” value [1] was 38%, the “Total Cell Count” value [1] was 172 and the “Population Apoptotic (%)” value [2] was 44%. For the same molecule, the “Population Fragmented Nuclei (%)” value [2] was 12%, the “Population Healthy Nuclei (%)” value [2] was 73% and the “Population Hoechst High Intensity Objects (%)” value [2] was 5%. The “Population Membrane Permeable-Phenotype (%)” value [2] was 4%, the “Population Mitochondria Different-Phenotype (%)” value [2] was 6% and the “Population Mitotic Cells (%)” value [2] was 55%. The “Population Normal (%)” value [2] was 94%, the “Population Pyknosed Nuclei (%)” value [2] was 14% and the “Population Tubulin-Different-Phenotype (%)” value [2] was 12%. For the same molecule, the “Total Cell Count” value [2] was 68, the “Population Apoptotic (%)” value [3] was 66% and the “Population Fragmented Nuclei (%)” value [3] was 23%. For the same molecule, the “Population Healthy Nuclei (%)” value [3] was 31%, the “Population Hoechst High Intensity Objects (%)” value [3] was 10% and the “Population Membrane Permeable-Phenotype (%)” value [3] was 21%. For the same molecule, the “Population Mitochondria Different-Phenotype (%)” value [3] was 0%, the “Population Mitotic Cells (%)” value [3] was 33% and the “Population Normal (%)” value [3] was 90%. The “Population Pyknosed Nuclei (%)” value [3] was 45%, the “Population Tubulin-Different-Phenotype (%)” value [3] was 21% and the “Total Cell Count” value [3] was 130. For the same molecule, the “Population Apoptotic (%)” value [4] was 40%, the “Population Fragmented Nuclei (%)” value [4] was 17% and the “Population Healthy Nuclei (%)” value [4] was 65%. The “Population Hoechst High Intensity Objects (%)” value [4] was 6%, the “Population Membrane Permeable-Phenotype (%)” value [4] was 7% and the “Population Mitochondria Different-Phenotype (%)” value [4] was 10%. For the same molecule, the “Population Mitotic Cells (%)” value [4] was 60%, the “Population Normal (%)” value [4] was 93% and the “Population Pyknosed Nuclei (%)” value [4] was 17%. The “Population Tubulin-Different-Phenotype (%)” value [4] was 10%, the “Total Cell Count” value [4] was 62 and the “Population Apoptotic (%)” value [5] was 50%. For the same molecule, the “Population Fragmented Nuclei (%)” value [5] was 32%, the “Population Healthy Nuclei (%)” value [5] was 40% and the “Population Hoechst High Intensity Objects (%)” value [5] was 10%. The “Population Membrane Permeable-Phenotype (%)” value [5] was 26%, the “Population Mitochondria Different-Phenotype (%)” value [5] was 9% and the “Population Mitotic Cells (%)” value [5] was 50%. The “Population Normal (%)” value [5] was 89%, the “Population Pyknosed Nuclei (%)” value [5] was 27% and the “Population Tubulin-Different-Phenotype (%)” value [5] was 34%. The “Total Cell Count” value [5] was 170, the “Population Apoptotic (%)” value [6] was 46% and the “Population Fragmented Nuclei (%)” value [6] was 8%. For the same molecule, the “Population Healthy Nuclei (%)” value [6] was 71%, the “Population Hoechst High Intensity Objects (%)” value [6] was 3% and the “Population Membrane Permeable-Phenotype (%)” value [6] was 5%. The “Population Mitochondria Different-Phenotype (%)” value [6] was 7%, the “Population Mitotic Cells (%)” value [6] was 53% and the “Population Normal (%)” value [6] was 96%. For the same molecule, the “Population Pyknosed Nuclei (%)” value [6] was 20%, the “Population Tubulin-Different-Phenotype (%)” value [6] was 18% and the “Total Cell Count” value [6] was 77. For the same molecule, the “Population Apoptotic (%)” value [7] was 70%, the “Population Fragmented Nuclei (%)” value [7] was 44% and the “Population Healthy Nuclei (%)” value [7] was 30%. The “Population Hoechst High Intensity Objects (%)” value [7] was 21%, the “Population Membrane Permeable-Phenotype (%)” value [7] was 13% and the “Population Mitochondria Different-Phenotype (%)” value [7] was 13%. For the same molecule, the “Population Mitotic Cells (%)” value [7] was 30%, the “Population Normal (%)” value [7] was 78% and the “Population Pyknosed Nuclei (%)” value [7] was 25%. The “Population Tubulin-Different-Phenotype (%)” value [7] was 33%, the “Total Cell Count” value [7] was 152 and the “Population Apoptotic (%)” value [8] was 71%. For the same molecule, the “Population Fragmented Nuclei (%)” value [8] was 12%, the “Population Healthy Nuclei (%)” value [8] was 62% and the “Population Hoechst High Intensity Objects (%)” value [8] was 5%. The “Population Membrane Permeable-Phenotype (%)” value [8] was 11%, the “Population Mitochondria Different-Phenotype (%)” value [8] was 20% and the “Population Mitotic Cells (%)” value [8] was 28%. For the same molecule, the “Population Normal (%)” value [8] was 94%, the “Population Tubulin-Different-Phenotype (%)” value [8] was 20% and the “Total Cell Count” value [8] was 59. For the same molecule, the “Population Apoptotic (%)” value [9] was 66%, the “Population Fragmented Nuclei (%)” value [9] was 41% and the “Population Healthy Nuclei (%)” value [9] was 46%. The “Population Hoechst High Intensity Objects (%)” value [9] was 14%, the “Population Membrane Permeable-Phenotype (%)” value [9] was 13% and the “Population Mitochondria Different-Phenotype (%)” value [9] was 1%. For the same molecule, the “Population Mitotic Cells (%)” value [9] was 33%, the “Population Normal (%)” value [9] was 85% and the “Population Pyknosed Nuclei (%)” value [9] was 12%. The “Population Tubulin-Different-Phenotype (%)” value [9] was 19%, the “Total Cell Count” value [9] was 170 and the “Population Apoptotic (%)” value [10] was 100%. The “Population Fragmented Nuclei (%)” value [10] was 26%, the “Population Healthy Nuclei (%)” value [10] was 72% and the “Population Hoechst High Intensity Objects (%)” value [10] was 11%. For the same molecule, the “Population Membrane Permeable-Phenotype (%)” value [10] was 10%, the “Population Mitotic Cells (%)” value [10] was 0% and the “Population Normal (%)” value [10] was 88%. For the same molecule, the “Population Pyknosed Nuclei (%)” value [10] was 0%, the “Population Tubulin-Different-Phenotype (%)” value [10] was 5% and the “Total Cell Count” value [10] was 184. For the same molecule, the “Population Apoptotic (%)” value [11] was 80%, the “Population Fragmented Nuclei (%)” value [11] was 56% and the “Population Healthy Nuclei (%)” value [11] was 29%. For the same molecule, the “Population Hoechst High Intensity Objects (%)” value [11] was 20%, the “Population Membrane Permeable-Phenotype (%)” value [11] was 16% and the “Population Mitochondria Different-Phenotype (%)” value [11] was 16%. For the same molecule, the “Population Mitotic Cells (%)” value [11] was 20%, the “Population Normal (%)” value [11] was 79% and the “Population Pyknosed Nuclei (%)” value [11] was 13%. The “Population Tubulin-Different-Phenotype (%)” value [11] was 23%, the “Total Cell Count” value [11] was 180 and the “Population Apoptotic (%)” value [12] was 57%. The “Population Fragmented Nuclei (%)” value [12] was 50%, the “Population Healthy Nuclei (%)” value [12] was 45% and the “Population Hoechst High Intensity Objects (%)” value [12] was 17%. For the same molecule, the “Population Membrane Permeable-Phenotype (%)” value [12] was 5%, the “Population Mitochondria Different-Phenotype (%)” value [12] was 10% and the “Population Mitotic Cells (%)” value [12] was 42%. The “Population Normal (%)” value [12] was 82%, the “Population Pyknosed Nuclei (%)” value [12] was 3% and the “Population Tubulin-Different-Phenotype (%)” value [12] was 6%. For the same molecule, the “Total Cell Count” value [12] was 239.
